# PvdQ inh = P. aeruginosa PvdQ acylase inhibition; purified PvdQ acylase, fluorescence plate reader; inhibition, % at 10 µM; 340,000 compounds, 0.063% hits; AID 488965; in the data active = inhibition above about 30%, passing the limit was not always enough;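 note: 0% = vehicle neutral wells and 100% = reference inhibitor wells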
# IMP-1 inh-1 = blocks Pseudomonas aeruginosa IMP-1 metallo-beta-lactamase; AID 1556; purified IMP-1, nitrocefin hydrolysis, epi-absorbance fluorescence; inhibition, % at 5.6 µM; 290,000 compounds, 0.45% hits;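 active = inhibition above the mean plus 3 SD of all compounds in the same screening run, cut at about 4.5% in these data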;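 note: 0% = IMP-1 with DMSO and 100% = DMSO wells lacking enzyme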
#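 Assay system: purified IMP-1; Quantity: IMP-1 0.2 nM before substrate addition; Medium: HEPES buffer pH 7.1 with ZnSO4 and Brij 35; Incubation: 15 min enzyme–compound preincubation, then 25 min nitrocefin reaction, 25 °C; Signal: fluorescence quenching readout, ex 480/em 530 nm; Controls: DMSO with and without IMP-1; Repeats: singlicate testing.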
# HKDC1 inhibitor = inhibitors of human hexokinase HKDC1; AID 493160; Q2TB90; inhibition, % at 20 µM; 340,000 compounds, 0.16% hits; recombinant HKDC1, G6PDH/diaphorase resazurin coupled fluorescence;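 active = inhibition above about 35% when tested at 20 µM, limit read from the data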;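 note: plate controls were DMSO wells with enzyme for no effect and DMSO wells lacking enzyme for full effect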
# Target sequence (Q2TB90 whole entry, looked up): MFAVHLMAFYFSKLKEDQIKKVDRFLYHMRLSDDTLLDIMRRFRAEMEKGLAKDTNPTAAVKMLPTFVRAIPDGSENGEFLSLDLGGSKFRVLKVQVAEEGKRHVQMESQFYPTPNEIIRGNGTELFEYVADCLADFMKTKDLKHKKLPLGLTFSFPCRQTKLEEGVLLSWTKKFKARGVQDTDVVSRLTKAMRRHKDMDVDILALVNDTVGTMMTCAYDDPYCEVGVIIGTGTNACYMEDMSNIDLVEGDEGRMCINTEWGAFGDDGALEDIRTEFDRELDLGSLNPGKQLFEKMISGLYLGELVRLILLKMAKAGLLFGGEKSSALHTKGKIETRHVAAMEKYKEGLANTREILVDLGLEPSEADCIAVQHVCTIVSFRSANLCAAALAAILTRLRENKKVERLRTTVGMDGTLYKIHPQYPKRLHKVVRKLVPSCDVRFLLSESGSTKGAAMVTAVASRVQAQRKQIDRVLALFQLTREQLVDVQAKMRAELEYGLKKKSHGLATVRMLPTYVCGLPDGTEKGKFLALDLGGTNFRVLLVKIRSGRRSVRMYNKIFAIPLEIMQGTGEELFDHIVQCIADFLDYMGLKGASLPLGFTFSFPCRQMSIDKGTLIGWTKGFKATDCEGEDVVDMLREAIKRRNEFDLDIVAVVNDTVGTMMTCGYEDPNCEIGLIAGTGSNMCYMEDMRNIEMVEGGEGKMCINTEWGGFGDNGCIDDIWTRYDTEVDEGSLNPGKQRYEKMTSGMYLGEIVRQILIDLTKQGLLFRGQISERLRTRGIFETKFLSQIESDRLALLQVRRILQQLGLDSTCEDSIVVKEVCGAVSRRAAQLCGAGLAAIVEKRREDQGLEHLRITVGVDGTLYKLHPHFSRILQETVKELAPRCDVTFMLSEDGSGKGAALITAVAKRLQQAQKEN
#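 System: Recombinant HKDC1 hexokinase | Amount: HKDC1 at 5 µg/mL | Reagent: Glucose with 1 mM ATP | Doses: Single 20 µM dose | Incubation: Reaction time 90 min, room temperature, protected from light | Signal: Coupled resazurin fluorescence, excitation 525 nm, emission 613 nm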
# ATG4B inh = inhibitors of human ATG4B cysteine protease; Q9Y4P1; ATG4B cleavage of LC3-PLA2, NBD-HPC fluorescence, 1 h; inhibition, % at 8.33 µM; 340,000 compounds, 0.51% hits; in the data active = inhibition above about 40%
# beta cell repl = induces beta-cell replication in MIN6 cells. MIN6 cells proliferation, ATPlite luminescence, 48 h; cells starved in 0.2% serum; 100% = growth in 10% serum. 330,000 compounds, 0.29% hits. proliferation, % at 10 µM. AID 2380;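 active = compounds whose signal lies at least 3.5 SD above the mean of all wells on their plate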;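 note: 0% = DMSO-treated cells in low-serum medium and 100% = 10% serum control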
# VIM-2 inh = blocks Pseudomonas aeruginosa VIM-2 metallo-beta-lactamase; purified VIM-2, nitrocefin hydrolysis, epi-absorbance fluorescence; inhibition, % at 5.6 µM; 290,000 compounds, 0.89% hits; AID 1527;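 active = inhibition above the mean of all tested compounds plus 3 SD, cutoff set per screening run, cut at about 7.5% in these data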;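 note: red hydrolysis product quenches plate fluorescence so inhibitors raise well fluorescence; 0% = enzyme with DMSO and 100% = DMSO without enzyme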
# IMP-1 inh-2 = IMP-1 inhibition, counter-screen for VIM-2 inhibitors; shares compounds with VIM-2 inh; purified IMP-1, nitrocefin hydrolysis, epi-absorbance fluorescence; inhibition, % at 5.6 µM; 1,300 tested, under 10 active; call rule not given here;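 note: 0% = enzyme with vehicle and 100% = vehicle without enzyme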
# VIM-2 FRET ctr = VIM-2 FRET inhibition, artifact counter-screen | purified VIM-2, CCF2 FRET substrate hydrolysis | inhibition, % at 5.6 µM | shares compounds with VIM-2 inh | 1,300 compounds, 23% hits;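 active = inhibition above the mean of all tested compounds plus 3 SD, cut at about 19% in these data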;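 note: 0% = VIM-2 plus DMSO and 100% = no enzyme wells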
# TEM-1 inh = blocks E. coli TEM-1 beta-lactamase in VIM-2 selectivity screen; shares compounds with VIM-2 inh; Purified TEM-1, nitrocefin hydrolysis, epi-absorbance fluorescence; inhibition, % at 5.6 µM; 1,300 compounds, 3% hits; AID 1866;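 active = inhibition above that campaign's mean inhibition plus 3 SD, cut at about 0.46% in these data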;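 note: 0% = TEM-1 with DMSO and 100% = TEM-1 with 100 µM potassium clavulanate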
# VIM-2 confirm 2 = confirmation of P. aeruginosa VIM-2 metallo-beta-lactamase inhibitors | shares compounds with VIM-2 inh | purified VIM-2, nitrocefin hydrolysis, epi-absorbance | inhibition, % at 5.6 µM | 1,300 compounds, 96% hits;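 active = inhibition of the VIM-2 beta-lactamase enzyme above about 11% from the earlier first-round screen, limit read from the data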;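 note: 0% = VIM-2 with DMSO and 100% = buffer wells without enzyme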
# An asterisk follows results filed as active; nt = not tested or not shown. Shown are actives, neighbours in structure and some others; about 2% of the full set was active somewhere.
SMILES,PvdQ inh,IMP-1 inh-1,HKDC1 inhibitor,ATG4B inh,beta cell repl,VIM-2 inh,IMP-1 inh-2,VIM-2 FRET ctr,TEM-1 inh,VIM-2 confirm 2
c1ccc(CCCNCCCn2cnc3c(OCc4ccccc4)ncnc32)cc1,-14.5,nt,-2.9,-6.7,nt,nt,nt,nt,nt,nt
COc1ccccc1C(=O)COC(=O)/C=C/c1ccccc1,4.8,-1.9,0.1,28.6,9.5,12.5*,-4.0,28.5*,-1.7,18.0*
CC(COc1cccc2ccccc12)CN1CCN(C)CC1 (stereo not drawn),-5.6,-2.5,16.5,3.0,-3.9,21.6*,-2.3,2.3,-6.3,48.2*
CCOC(=O)c1ccccc1OCc1cc(/C=N/NC(=O)c2ccncc2)ccc1OC,-6.9,-4.6,-1.4,-22.7,2.3,-1.7,nt,nt,nt,nt
O=C(O)c1csc(-n2nc(-c3ccccc3)cc2C(F)(F)F)n1,2.2,-3.9,-8.2,3.7,-2.0,35.7*,-3.1,-1.5,-4.6,6.0
O=C(CCNC(=O)c1ccc([N+](=O)[O-])cc1)Oc1ccc(F)c(F)c1,-2.7,nt,2.0,-3.2,-3.3,nt,nt,nt,nt,nt
O=C(NCc1ccc2c3c(cccc13)C(=O)N2)c1cccs1,-6.0,-3.3,-0.5,-11.3,nt,-0.8,nt,nt,nt,nt
COc1ccc(C(O)P(=O)(OCCC(C)C)c2ccc(N(C)C)cc2)cc1 (stereo not drawn),0.7,-2.7,-0.3,-1.4,2.1,-3.4,nt,nt,nt,nt
CCC(C(=O)NCCCN1CCN(C)CC1)n1nc(C)c2sc3ccccc3c2c1=O (stereo not drawn),-6.8,-3.4,1.2,-2.1,-2.2,0.2,nt,nt,nt,nt
CCCc1[nH]nc2c1C1(CCN(C(=O)OCc3ccccc3)CC1)C(C#N)=C(N)O2,-26.5,-2.0,14.4,2.2,-2.0,18.0*,-1.6,22.1*,0.5*,6.2
COc1ccc(CCn2c(=N)c(C(=O)NCc3ccco3)cc3c(=O)n4ccccc4nc32)cc1OC,-10.4,nt,13.1,4.4,nt,nt,nt,nt,nt,nt
O=C(NCC1OCCCN1S(=O)(=O)c1cc(F)ccc1F)C(=O)NC1CCCCC1 (stereo not drawn),-12.0,-2.9,-13.9,-5.1,-1.2,-2.7,nt,nt,nt,nt
COc1cc(CNc2ccc(S(N)(=O)=O)cc2)ccc1OCC(=O)NC1CCCCC1,9.5,-2.0,-9.8,-1.6,0.4,-2.8,nt,nt,nt,nt
CCCOc1ccc(S(=O)(=O)Nc2ccccn2)c2ccccc12,14.6,-4.8,-3.7,5.7,-3.7,-0.9,nt,nt,nt,nt
COc1cccc(C(=O)Nc2ccc(C(F)(F)F)n(C)c2=O)c1,-1.0,-1.1,4.5,1.2,-3.0,-2.6,nt,nt,nt,nt
CCN(CC)CCCCNc1ncc2cc(-c3cc(OC)cc(OC)c3)c(NC(=O)NC(C)(C)C)nc2n1,-7.7,-2.7,-2.8,-4.6,-7.6,17.3*,-3.8,5.4,-7.5,24.7*
COC(=O)c1oc2nc(C)cc(C)c2c1N,-8.1,3.5,-0.1,-8.9,3.6,15.3*,-3.0,-0.1,-5.6,14.1*
COc1ccccc1CNC(=O)C(=O)NCC1CCCN1S(=O)(=O)c1cccs1 (stereo not drawn),-10.0,nt,-3.8,0.7,-2.4,nt,nt,nt,nt,nt
COc1ccc(C(=O)CSc2nc(-c3ccccn3)nc(C)c2Cl)cc1,5.0,-4.5,-5.2,-6.3,1.7,28.9*,-4.6,-26.1,-6.0,61.0*
CCCCn1c(NC(=O)c2ccc(F)cc2)c(C#N)c2nc3ccccc3nc21,nt,nt,nt,nt,-5.8,nt,nt,nt,nt,nt
COc1ccc(COCC(O)CN2CCC(CN3C(=O)c4cccc5cccc(c45)C3=O)CC2)cc1OC (stereo not drawn),-16.2,-2.6,-7.2,-26.1,-1.5,14.2*,-4.1,2.7,-8.3,27.3*
O=C(O)c1cccc(NC(=S)N/N=C/c2ccccc2OCc2ccc(Br)cc2)c1,-8.6,0.3,-0.6,28.5,-5.2,72.8*,-2.7,66.8*,-10.4,35.2*
CCC(C(=O)OC(C)C)c1ccc2ccccc2c1 (stereo not drawn),-11.8,nt,-0.2,-8.9,3.4,nt,nt,nt,nt,nt
CCCCCCOC(=O)C[N+](C)(C)CCOC1CC2CCC1(C)C2(C)C (stereo not drawn),2.8,-3.2,-2.3,10.4,-6.3,-2.8,nt,nt,nt,nt
Cc1nc(-c2ccccn2)nc(N2CCOCC2)c1Cl,-7.2,-11.7,-0.1,-0.9,3.0,17.6*,-3.4,-23.2,-5.4,30.1*
SMILES,PvdQ inh,IMP-1 inh-1,HKDC1 inhibitor,ATG4B inh,beta cell repl,VIM-2 inh,IMP-1 inh-2,VIM-2 FRET ctr,TEM-1 inh,VIM-2 confirm 2
O=C(CCc1nnc(COc2ccccc2)o1)NCc1ccccc1C(F)(F)F,-5.9,-2.6,-0.6,-1.5,-3.6,-4.4,nt,nt,nt,nt
NC(=S)NNc1cccc2cccnc12,6.6,-2.6,6.6,-1.6,-6.5,18.1*,-5.1,-15.5,-10.4,14.8*
Cc1c(OCC(=O)NCCN2CCOCC2)ccc2c1oc(=O)c1ccccc12,-17.6,-2.0,16.6,-3.2,0.3,27.8*,-1.8,1.2,-13.1,37.7*
CC(=O)NCCN1C(=O)S/C(=C\c2cccs2)C1=O,-7.7,-1.9,-8.6,-4.2,-0.1,-0.8,nt,nt,nt,nt
CN(C)S(=O)(=O)c1ccc(NC(=O)c2ccc([N+](=O)[O-])cc2)cc1,-5.0,-1.4,-4.8,-4.8,-2.0,-3.3,nt,nt,nt,nt
Cc1nc(-c2ccccn2)nc(SCC(=O)c2ccc(F)cc2)c1Cl,6.3,-5.7,-0.8,2.4,3.7,50.0*,-4.6,-24.3,-5.9,67.4*
CCc1cc(C(=O)OC)c(NC(=O)CSc2nccn2C)s1,2.2,-1.8,0.0,-2.1,-1.5,-1.5,nt,nt,nt,nt
Cc1cccn2c(=O)c3cc(C(=O)NCC(C)C)sc3nc12,-21.3,-2.9,2.0,3.1,5.0,14.3*,-2.4,-3.4,-3.1,23.0*
O=C1C(Br)=Cc2cccc3cccc1c23,2.4,0.1,11.6,-5.1,nt,15.3*,-1.8,1.3,-6.1,20.3*
COc1cc2c(cc1OC)/C(=C/C(=O)c1ccc(F)cc1)NCC2,-12.3,-1.5,-0.5,-5.9,6.2,13.7*,-3.0,-5.4,-5.5,19.3*
CC(=O)c1cccc(NC(=O)Cc2ccc3c(c2)CCCC3)c1,-11.3,-0.7,-4.7,-14.1,1.3,0.2,nt,nt,nt,nt
Cc1ccc(-c2nn3c(C)nnc3c3ccccc23)cc1S(=O)(=O)NCCN1CCOCC1,-7.3,-3.2,13.4,-3.0,-0.6,42.2*,-3.1,3.0,-2.5,57.9*
